According to ChEMBL document CHEMBL1629690, “Development of hexadecyloxypropyl tenofovir (CMX157) for treatment of infection caused by wild-type and nucleoside/nucleotide-resistant HIV” (Antimicrob Agents Chemother, 2010):

Test system: Human immunodeficiency virus 1
Assay: Antiviral activity against HIV1 isolate 162 harboring reverse transcriptase A62V/V75I/F77L/Y115F/F116Y/Q151M/M184V mutant gene by phenosense assay
Format: functional, organism-based
Details: Human immunodeficiency virus 1, isolate 162
Outline: (§1)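 Recombinant-virus PhenoSense HIV assay run on a panel of 30 NRTI-resistant HIV-1 mutants and two wild-type viruses. Each virus is tested across increasing drug concentrations to give an inhibition curve and EC50. Fold change is the test recombinant EC50 divided by the EC50 of the drug-sensitive wild-type reference virus.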

Question: For `O=c1[nH]cnc2c1ncn2[C@H]1CC[C@@H](CO)O1` [DIDANOSINE], which EC50 is on record?
Answer: The EC50 was 58 µM.

Test system: Human immunodeficiency virus 1
Assay: Antiviral activity against HIV1 isolate 071 harboring reverse transcriptase 65R/S68N/184V mutant gene by phenosense assay
Format: functional, organism-based
Details: Human immunodeficiency virus 1, isolate 071
Outline: as §1

Question: `O=c1[nH]cnc2c1ncn2[C@H]1CC[C@@H](CO)O1` [DIDANOSINE] was tested. Which EC50 did it give?
Answer: Its EC50 is 14 µM.

Test system: Human immunodeficiency virus 1
Assay: Antiviral activity against HIV1 isolate 157 harboring reverse transcriptase L74V/M184V mutant gene by phenosense assay
Format: functional, organism-based
Details: Human immunodeficiency virus 1, isolate 157
Outline: as §1

Question: Which EC50 does the source give for `O=c1[nH]cnc2c1ncn2[C@H]1CC[C@@H](CO)O1` [DIDANOSINE] here?
Answer: Its EC50 is 11 µM.

Test system: Human immunodeficiency virus 1
Assay: Antiviral activity against HIV1 isolate 060 harboring reverse transcriptase M41L/D67N/K70R/L210W/T215Y/K219E mutant gene by phenosense assay
Format: functional, organism-based
Details: Human immunodeficiency virus 1, isolate 060
Outline: as §1

Question: How did the EC50 turn out when `O=c1[nH]cnc2c1ncn2[C@H]1CC[C@@H](CO)O1` [DIDANOSINE] was run?
Answer: The EC50 was 8.9 µM.

Test system: Human immunodeficiency virus 1
Assay: Antiviral activity against HIV1 isolate 200 harboring reverse transcriptase M41L/L210W/T215Y mutant gene by phenosense assay relative to wild type
Format: functional
Details: not given
Outline: as §1

Question: How did the “fold change (FC)” value turn out when `O=c1[nH]cnc2c1ncn2[C@H]1CC[C@@H](CO)O1` [DIDANOSINE] was run?
Answer: Its value is 1.4.

Test system: Human immunodeficiency virus 1
Assay: Antiviral activity against HIV1 isolate 217 harboring reverse transcriptase D67N/K70E/M184V mutant gene by phenosense assay relative to wild type
Format: functional
Details: not given
Outline: (§2)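 PhenoSense HIV recombinant virus assay: patient-derived HIV-1 with major NRTI resistance mutations tested against increasing drug concentrations to give inhibition curves. EC50 is the concentration giving 50% inhibition. Fold change is the test recombinant EC50 divided by the EC50 of a drug-sensitive wild-type reference virus. Panel of 30 NRTI-resistant isolates plus two wild-type viruses.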

Question: For `O=c1[nH]cnc2c1ncn2[C@H]1CC[C@@H](CO)O1` [DIDANOSINE], which “fold change (FC)” value is on record?
Answer: Its value is 1.3.

Test system: Human immunodeficiency virus 1
Assay: Antiviral activity against HIV1 isolate 160 harboring reverse transcriptase S68G/V75(I/T)/F77L/Y115F/F116Y /Q151M mutant gene by phenosense assay
Format: functional, organism-based
Details: Human immunodeficiency virus 1, isolate 160
Outline: as §1

Question: Which EC50 does the source give for `O=c1[nH]cnc2c1ncn2[C@H]1CC[C@@H](CO)O1` [DIDANOSINE] here?
Answer: Its EC50 is 63 µM.

Test system: Human immunodeficiency virus 1
Assay: Antiviral activity against HIV1 isolate 071 harboring reverse transcriptase 65R/S68N/184V mutant gene by phenosense assay relative to wild type
Format: functional
Details: not given
Outline: as §1

Question: For `O=c1[nH]cnc2c1ncn2[C@H]1CC[C@@H](CO)O1` [DIDANOSINE], which “fold change (FC)” value is on record?
Answer: The value was 2.6.

Test system: Human immunodeficiency virus 1
Assay: Antiviral activity against HIV1 isolate 157 harboring reverse transcriptase L74V/M184V mutant gene by phenosense assay relative to wild type
Format: functional
Details: not given
Outline: as §1

Question: How did the “fold change (FC)” value turn out when `O=c1[nH]cnc2c1ncn2[C@H]1CC[C@@H](CO)O1` [DIDANOSINE] was run?
Answer: Its value is 2.

Test system: Human immunodeficiency virus 1
Assay: Antiviral activity against HIV1 isolate 153 harboring reverse transcriptase L74V mutant gene by phenosense assay
Format: functional, organism-based
Details: Human immunodeficiency virus 1, isolate 153
Outline: as §1

Question: For `O=c1[nH]cnc2c1ncn2[C@H]1CC[C@@H](CO)O1` [DIDANOSINE], which EC50 is on record?
Answer: Its EC50 is 8.9 µM.

Test system: Human immunodeficiency virus 1
Assay: Antiviral activity against HIV1 isolate 070 harboring reverse transcriptase 65R/S68G mutant gene by phenosense assay relative to wild type
Format: functional
Details: not given
Outline: as §1

Question: `O=c1[nH]cnc2c1ncn2[C@H]1CC[C@@H](CO)O1` [DIDANOSINE] was tested. Which “fold change (FC)” value did it give?
Answer: Its value is 1.7.

Test system: Human immunodeficiency virus 1
Assay: Antiviral activity against HIV1 isolate 060 harboring reverse transcriptase M41L/D67N/K70R/L210W/T215Y/K219E mutant gene by phenosense assay relative to wild type
Format: functional
Details: not given
Outline: as §1

Question: For `O=c1[nH]cnc2c1ncn2[C@H]1CC[C@@H](CO)O1` [DIDANOSINE], which “fold change (FC)” value is on record?
Answer: Its value is 1.5.

Test system: Human immunodeficiency virus 1
Assay: Antiviral activity against HIV1 isolate 061 harboring reverse transcriptase M41L/D67N/K70R/M184V/L210W/T215Y/K219E mutant gene by phenosense assay
Format: functional, organism-based
Details: Human immunodeficiency virus 1, isolate 061
Outline: as §1

Question: For `O=c1[nH]cnc2c1ncn2[C@H]1CC[C@@H](CO)O1` [DIDANOSINE], which EC50 is on record?
Answer: The EC50 was 12 µM.

Test system: Human immunodeficiency virus 1
Assay: Antiviral activity against HIV1 isolate 211 harboring reverse transcriptase D67N/K70R/T215F/K219E/M184V mutant gene by phenosense assay relative to wild type
Format: functional
Details: not given
Outline: as §2

Question: For `O=c1[nH]cnc2c1ncn2[C@H]1CC[C@@H](CO)O1` [DIDANOSINE], which “fold change (FC)” value is on record?
Answer: The value was 1.6.

Test system: Human immunodeficiency virus 1
Assay: Antiviral activity against HIV1 isolate 212 harboring reverse transcriptase L210W/T215Y mutant gene by phenosense assay
Format: functional, organism-based
Details: Human immunodeficiency virus 1, isolate 212
Outline: as §2

Question: With `O=c1[nH]cnc2c1ncn2[C@H]1CC[C@@H](CO)O1` [DIDANOSINE] as the molecule, how does the EC50 read?
Answer: The EC50 was 5.5 µM.

Test system: Human immunodeficiency virus 1
Assay: Antiviral activity against HIV1 isolate 070 harboring reverse transcriptase 65R/S68G mutant gene by phenosense assay
Format: functional, organism-based
Details: Human immunodeficiency virus 1, isolate 070
Outline: as §1

Question: For `O=c1[nH]cnc2c1ncn2[C@H]1CC[C@@H](CO)O1` [DIDANOSINE], which EC50 is on record?
Answer: Its EC50 is 9.2 µM.

Test system: Human immunodeficiency virus 1
Assay: Antiviral activity against HIV1 isolate 188 harboring reverse transcriptase T215Y/M184V mutant gene by phenosense assay
Format: functional, organism-based
Details: Human immunodeficiency virus 1, isolate 188
Outline: as §1

Question: With `O=c1[nH]cnc2c1ncn2[C@H]1CC[C@@H](CO)O1` [DIDANOSINE] as the molecule, how does the EC50 read?
Answer: The EC50 was 7.9 µM.

Test system: Human immunodeficiency virus 1
Assay: Antiviral activity against HIV1 isolate 067 harboring reverse transcriptase A62V/D67G/T69SVG/V75I/T215I mutant gene by phenosense assay
Format: functional, organism-based
Details: Human immunodeficiency virus 1, isolate 067
Outline: as §1

Question: How did the EC50 turn out when `O=c1[nH]cnc2c1ncn2[C@H]1CC[C@@H](CO)O1` [DIDANOSINE] was run?
Answer: The EC50 was 22 µM.

Test system: Human immunodeficiency virus 1
Assay: Antiviral activity against HIV1 isolate 192 harboring reverse transcriptase M41L/T215Y mutant gene by phenosense assay
Format: functional, organism-based
Details: Human immunodeficiency virus 1, isolate 192
Outline: as §1

Question: `O=c1[nH]cnc2c1ncn2[C@H]1CC[C@@H](CO)O1` [DIDANOSINE] was tested. Which EC50 did it give?
Answer: The EC50 was 6.3 µM.

Test system: Human immunodeficiency virus 1
Assay: Antiviral activity against HIV1 isolate 215 harboring reverse transcriptase D67N/K70E mutant gene by phenosense assay
Format: functional, organism-based
Details: Human immunodeficiency virus 1, isolate 215
Outline: as §2

Question: For `O=c1[nH]cnc2c1ncn2[C@H]1CC[C@@H](CO)O1` [DIDANOSINE], which EC50 is on record?
Answer: The EC50 was 7.7 µM.

Test system: Human immunodeficiency virus 1
Assay: Antiviral activity against HIV1 isolate 061 harboring reverse transcriptase M41L/D67N/K70R/M184V/L210W/T215Y/K219E mutant gene by phenosense assay relative to wild type
Format: functional
Details: not given
Outline: as §1

Question: `O=c1[nH]cnc2c1ncn2[C@H]1CC[C@@H](CO)O1` [DIDANOSINE] was tested. Which “fold change (FC)” value did it give?
Answer: The value was 2.1.

Test system: Human immunodeficiency virus 1
Assay: Antiviral activity against HIV1 isolate 192 harboring reverse transcriptase M41L/T215Y mutant gene by phenosense assay relative to wild type
Format: functional
Details: not given
Outline: as §1

Question: For `O=c1[nH]cnc2c1ncn2[C@H]1CC[C@@H](CO)O1` [DIDANOSINE], which “fold change (FC)” value is on record?
Answer: Its value is 1.1.

Test system: Human immunodeficiency virus 1
Assay: Antiviral activity against HIV1 isolate 180 harboring reverse transcriptase K65R mutant gene obtained as site-directed mutant of NL4-3 by phenosense assay relative to wild type
Format: functional
Details: not given
Outline: as §1

Question: `O=c1[nH]cnc2c1ncn2[C@H]1CC[C@@H](CO)O1` [DIDANOSINE] was tested. Which “fold change (FC)” value did it give?
Answer: Its value is 2.

Test system: Human immunodeficiency virus 1
Assay: Antiviral activity against HIV1 isolate 056 expressing wild type reverse transcriptase gene by phenosense assay
Format: functional, organism-based
Details: Human immunodeficiency virus 1, isolate 056
Outline: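 In the PhenoSense recombinant virus assay, virus was tested against increasing drug concentrations. EC50 came from the inhibition curve and was compared with a drug-sensitive reference virus.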

Question: `O=c1[nH]cnc2c1ncn2[C@H]1CC[C@@H](CO)O1` [DIDANOSINE] was tested. Which EC50 did it give?
Answer: The EC50 was 5.5 µM.

Test system: Human immunodeficiency virus 1
Assay: Antiviral activity against HIV1 isolate 058 harboring reverse transcriptase M41L/D67N/K70R/L210W/T215F/K219Q mutant gene by phenosense assay
Format: functional, organism-based
Details: Human immunodeficiency virus 1, isolate 058
Outline: as §1

Question: How did the EC50 turn out when `O=c1[nH]cnc2c1ncn2[C@H]1CC[C@@H](CO)O1` [DIDANOSINE] was run?
Answer: Its EC50 is 8.8 µM.

Test system: Human immunodeficiency virus 1
Assay: Antiviral activity against HIV1 isolate 067 harboring reverse transcriptase A62V/D67G/T69SVG/V75I/T215I mutant gene by phenosense assay relative to wild type
Format: functional
Details: not given
Outline: as §1

Question: How did the “fold change (FC)” value turn out when `O=c1[nH]cnc2c1ncn2[C@H]1CC[C@@H](CO)O1` [DIDANOSINE] was run?
Answer: Its value is 4.

Test system: Human immunodeficiency virus 1
Assay: Antiviral activity against HIV1 isolate 174 harboring reverse transcriptase M184V mutant gene obtained as site-directed mutant of NL4-3 by phenosense assay
Format: functional, organism-based
Details: Human immunodeficiency virus 1, isolate 174
Outline: as §1

Question: `O=c1[nH]cnc2c1ncn2[C@H]1CC[C@@H](CO)O1` [DIDANOSINE] was tested. Which EC50 did it give?
Answer: Its EC50 is 6.8 µM.
